Experimental data from the EternaBench riboswitch data.

Test system: MS2 coat protein
Assay: apparent Kd, MS2 coat protein; higher = weaker binding; RNA-MaP array; FMN 200 µM where present
Summary of the method: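 Apparent Kd: the median of filtered binding-curve fits from single clusters. Designs were transcribed on Illumina sequencing-chip clusters by stalled E. coli RNA polymerase and titrated with SNAP-549-labelled MS2 coat protein from 0.7 or 1.5 nM, doubling to 3 µM, in 100 mM Tris-HCl pH 7.5, 80 mM KCl, 4 mM MgCl2, BSA, DTT, yeast tRNA and Tween-20. Each series ran without and then with constant ligand, and green signal was normalised to red-channel RNA signal and control-cluster median Fmax.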

[1] = designed as: ON switch for flavin mononucleotide, no ligand
[2] = ligand present: flavin mononucleotide, designed as: ON switch for flavin mononucleotide
[3] = designed as: OFF switch for flavin mononucleotide, no ligand
[4] = ligand present: flavin mononucleotide, designed as: OFF switch for flavin mononucleotide

Sequence	apparent Kd [1] [nM]	apparent Kd [2] [nM]	apparent Kd [3] [nM]	apparent Kd [4] [nM]
UGGUACUAAGGAGGAUAUGGGAAGAUACAUGAGGAUCACCCAUGUUUAAGAAUGCCGAGAGGCAACUAGAAGGCCCUAGUACCU	415	21.9	–	–
UGGUACUACGGAGGAUAUCAUGUAGAUACAUGAGGAUCACCCAUGUCGUACGAGAGUACGGAGAUUGAGAAGGCCGUAGUACCU	30.5	15.1	–	–
UGGUACUAGGGAGGAUAUGGGAAGAUACAUGAGGAUCACCCAUGUUUAAGAAUGCCGAGAGGCAACUAGAAGGCCCUAGAACCU	406	19.7	–	–
UGGUACUAGGGAGGAUAUGGGAAGAUACAUGAGGAUCACCCAUGUUUAAGAAUGCCGAGAGGCAACUAGAAGGCCCUAGUAUCU	382	18.9	–	–
UGGUACUAGGGAGGAUAUGGGAAGAUACAUGAGGAUCACCCAUGUUUAAGAAUGCCGAGAGGCAACUAGAAGGCCCUCGUACCU	432	20.1	–	–
UGGUACUAGGGAGGAUAUGGGAAGAUACAUGAGGAUCACCCAUGUUUAAGAAUGCCGAGAGGCAACUAGAAGGCGCUAGUACCU	710	90.9	–	–
UGGUACUAGGGAGGAUAUGGGAAGAUACAUGAGGAUCACCCAUGUUUAAGAAUGCCGCGAGGCAACUAGAAGGCCCUAGUACCU	398	19.6	–	–
UGGUACUAGGGAGGAUAUGGGAAGAUACAUGAGGAUCACCCAUGUUUAAGAAUGUCGAGAGGCAACUAGAAGGCCCUAGUACCU	504	19.4	–	–
UGGUACUAGGGAGGAUAUGGGUAGAUACAUGAGGAUCACCCAUGUUUAAGAAUGCCGAGAGGCAACUAGAAGGCCCUAGUACCU	549	319	–	–
UGGUGACGUUUCUUCUCGACAUGAGGAUCACCCAUGUAGACAGAGGAUAUCCGAGUUGCCAAUAAGGAGAAGGCUGACUGCGAA	–	–	6.61	10.2
UGGUUGCGAGUAGGAUAUGGUGUUUUUGUUUGGUUAGAAGGGUUCGUGAUUGUGACAUGAGGAUCACCCAUGUGUGUUGUUGUU	63.6	70.5	–	–
UGUAUAUAGGCAGGAUAUACAUGAAUAUAUAUGAUGUAGUAUGAUGUAACAUGAGGAUCACCCAUGUAGAAGGGCCAGUAUAUA	–	–	45.3	129
UGUAUGGACAGAGGAUAUACCGAUAGGAUCUACUAUCGAAGAAUCCUCACAUGAGGAUCACCCAUGUAGAAGGCUGUCCAUACU	–	–	41.3	665
UGUAUGGACAGAGGAUAUGCCGAUAGGAUUUACUAUCGAAGAAUCCUCACAUGAGGAUCACCCAUGUAGAAGGCUGUCCAUACU	–	–	8.14	38.4
UGUCCAUAGCAGAAGGACAUAAAUAACCAUGAAAACAUGAGGAUCACCCAUGUAGGAUAUGCUAUGGACUAAGAGCGAAAGCUC	–	–	5.38	17.8
UGUCGGAAGUAGAAGGGUAUGACAUGAGGAUCACCCAUGUGAUUUGGGUAUACAGGAUAUGCUUAUAUAUAUGAUUAAAUUAUU	–	–	451	248
UGUCGGAGCAGAGGAUAUUACAUGAGGAUCACCCAUGUAUAAACCAAUAGCUGGAAACAGCAAUGUAAGAAGGCUGCUCCGACA	–	–	5.28	10.1
UGUCGGAGCAGAGGAUAUUACAUGAGGAUCACCCAUGUAUGAACCAAUAGCUGGAAACAGCAAUGAAAGAAGGCUGCUCCGACA	–	–	5.38	5.13
UGUCGGAGCAGAGGAUAUUACAUGAGGAUCACCCAUGUAUGAACCAAUAGCUGGAAACAGCAAUGUAAGAAGGAUGCUCCGACA	–	–	7.14	31.4
UGUCGGAGCAGAGGAUAUUACAUGAGGAUCACCCAUGUAUGAACCAAUAGCUGGAAACAGCAAUGUAAGAAGGCUGCUCCGUCA	–	–	11.9	167
UGUCGGAGCAGAGGAUAUUACAUGAGGAUCACCCAUGUAUGAACCAAUAUCUGGAAACAGCAAUGUAAGAAGGCUGCUCCGACA	–	–	7.16	47.3
UGUCUAUUUGAAGGAUAUCUAAGCAUAAACCAGAGAGAAGGUCAAUUAUACAUGAGGAUCACCCAUGUUGAGAUUAAUGGGUUU	–	–	20.5	26.4
UGUGCGUUGAUCUUCGAUCGGAGUACAUGAGGAUCACCCAUGUAGGAUAUUCAAAGACGCAGAUAGAAGAAGGACAUCGGUUUC	–	–	10.6	9.43
UGUGGGAGCAGAGGAUAUUACAUGAGGAUCACCCAUGUAUGAACCAAUAGCUGGAAACAGCAAUGUAAGAAGGCUGCUCCGACA	–	–	13	165
UGUGGUGAAGUAGGAUAUCAACACACAUGAGGAUCACCCAUGUUAGAUGUGGAUGUUGUAUGUUAUGAGAAGGACUUCGGUGCG	–	–	23.6	89
UGUGGUGGUCAGGAUAUAAAUUGCGCCUGACGCUUAGAAGGGACUACAUGAGGAUCACCCAUGUGAGAGCUUCA	–	–	16.4	15.9
UGUGUCUGUAGAGGAUAUCCGGGCGUUCGGCUAGGAGAAGGCUGCAACACAUGAGGAUCACCCAUGUAGGUUGUGUCUCCCUAC	–	–	9.9	29.7

Sequence	apparent Kd [1] [nM]	apparent Kd [2] [nM]	apparent Kd [3] [nM]	apparent Kd [4] [nM]
UGUGUGUGGGCAGGAUAUGCAUGAAUAUGUAUGAUGUAGUGUGAUGUAACAUGAGGAUCACCCAUGUAGAAGGGCCGGUGUGUG	–	–	99.3	116
UGUUAUUAGACAGGAUAUUGAAUGUUAAGUAUUAACAUGAGGAUCACCCAUGUAUUUGAUUGGUACAAGAAGGGUCAUGUUUGU	323	659	–	–
UGUUGAUAGCAGAAGGACAUGAGGAUCACCCAUGUAAGGUUACAAAUAUAUGUAGGAUAUGCUAUUGACUAAGAGUGAGCGUUC	–	–	8.88	39.5
UGUUGUAAUACAGGAUAUCUAUUAUUUUUAUUUAGAGAAGGGUAAUCACAUGAGGAUCACCCAUGUAUAUACGAGGAAGAAGAG	186	182	–	–
UGUUGUAUUACAGGAUAUCUAGUAUUUUUGUUUAGAGAAGGGUAUUCACAUGAGGAUCACCCAUGUAUAUACGAGGAAGUUGUG	57.2	63.7	–	–
UGUUGUAUUACAGGAUAUCUAUUGAUUUUAUUUAGAGAAGGGUAUUCACAUGAGGAUCACCCAUGUAUAUACGAGGAAGUUGUG	54.6	62.7	–	–
UGUUGUAUUACAGGAUAUCUAUUGUUAUUAUUUAGAGAAGGGUAUUCACAUGAGGAUCACCCAUGUAUAUACGAGGAAGUUGUG	45.3	45.5	–	–
UGUUGUAUUACAGGAUAUCUAUUGUUUUUAAUUAGAGAAGGGUAUUCACAUGAGGAUCACCCAUGUAUAUACGAGGAAGUUGUG	50.5	53.4	–	–
UGUUGUAUUACAGGAUAUCUGUUAUUUUUAUUUAGAGAAGGGUAUUCACAUGAGGAUCACCCAUGUAUAUACGAGGAAGUUGUG	57.3	61.4	–	–
UGUUUUCAUGUAGGAUAUGCUUGUCGUAGAUACGCAGAAGGACAUGAGGAUCACCCAUGUUAAUGCUACAGAUUUUAGUUUCUU	–	–	19.5	102
UUAAAUCAUGUAGGAUAUGCAUGGCGAAGCUACGCAGAAGGACAUGAGGAUCACCCAUGUUAAAGCUACCGGAUACGGUGGCAA	–	–	109	195
UUAAAUCAUGUAGGAUAUGCAUGGCGAAGCUACGCAGAAGGACAUGAGGAUCACCCAUGUUAUAGCUACCCAGUUCGGUGGCAA	–	–	96.1	221
UUAAAUCAUGUAGGAUAUGCAUGGCGAAGCUACGCAGAAGGACAUGAGGAUCACCCAUGUUAUAGCUACCGAUAAAGGUGGCAA	–	–	84.3	214
UUAAAUCAUGUAGGAUAUGCAUGGCGAAGCUACGCAGAAGGACAUGAGGAUCACCCAUGUUAUAGCUUCCCAGUUCGGAGGCAA	–	–	63.8	230
UUAAAUCAUGUAGGAUAUGCAUGGCGAAGCUACGCAGAAGGACAUGAGGAUCACCCAUGUUCUAGCGUCUGAGUUCAGAUGCAA	–	–	20.9	41.7
UUAACAUGAGGAUCACCCAUGUAUAGAUCGGUUAAUAGAAGUGAGGAUAUGCUUAAAUUCAGGUAGCAGAAGGCACUGGGUACU	26.9	29.9	–	–
UUAAGUCAUGUAGGAUAUCCGAGGCGAAGCGUUGGAGAAGGACAUGAGGAUCACCCAUGUUCUAGCGUCUGAGUACAGAUGCAG	–	–	29.5	94.7
UUAAGUUCAGGAUAUGAUGUUUUAAACAUGAGGAUCACCCAUGUAGAUCCUGAAUUAACAUCAGAAGGGAAUAUUU	–	–	37.5	217
UUAAUAAAGUAAGGAUAUACAUGAGGAUCACUCGUAGAAGGUACUAUACAUGAGGAUCACCCAUGUUCCGGUCAGAAGACUGGA	1100	778	–	–
UUAAUAAGUGUGAGGAUAUGCUGGUCCUUGGAUCAGCAGAAGGCACAUGAGGAUCACCCAUGUACAAUAUAUUA	–	–	33.6	215
UUAAUUAUACAAGGAUAUCUAUUGUUAUUUCGACUUACAUGAGGAUCACCCAUGUUAAUAUAUUUAGAGAAGGUGUAUUUUCAG	86.8	36.5	–	–
UUAAUUCAUGUAGGAUAUCCGAUGCGAAGCGUUGGAGAAGGACAUGAGGAUCACCCAUGUUCUAGCGUCUGAGUACAGAUGCAA	–	–	26.9	88.5
UUACCUCAUGAGAAGGACAUGAGGAUCACCCAUGUAGGAUAUCAUGGGUCAGUGGAAUUGAAUCUUCGGAUUCAAUAACUCUAC	140	44	–	–
UUACCUCAUGAGAAGGACAUGAGGAUCACCCAUGUAGGAUAUCAUGGGUCAGUGGAAUUGAAUCUUCGGAUUCAAUAACUCUAU	114	34.5	–	–
UUACUACAUGAGGAUCACCCAUGUCAGGAUAUUGUCUAUACUUUGGAAUAUGUGUCGAUAAGAAGGGACUGUAU	–	–	19.9	26.2
UUACUGUAAUAGAAGGGUAUUUGGGUUUUACAUGAGGAUCACCCAUGUUUUAUAGGAUAUGUUUAUAGUUUUUAAUCAAGUUUA	–	–	91.1	68.7
UUAGCAACAUGAGGAUCACCCAUGUAGGAUAUCGCUAUUGUAAUCAUGAAACAUGAUUACAAUAGCGAGAAGGACAUAUGCUCC	–	–	7.17	10.6
